ChEMBL document CHEMBL3797037, “Kinetically Selective Inhibitors of Human Carbonic Anhydrase Isozymes I, II, VII, IX, XII, and XIII” (J Med Chem, 2016)
Calls of active or inactive are those of the source. The rule behind the calls is not given here.

Tests used:
[1] = molecular target: Carbonic anhydrase 1 (Homo sapiens, UniProt P00915); assay: Binding affinity to human recombinant CA1 expressed in Escherichia coli by fluorescence-based thermal shift assay
[2] = molecular target: Carbonic anhydrase 2 (Homo sapiens, UniProt P00918); assay: Binding affinity to human recombinant CA2 expressed in Escherichia coli by fluorescence-based thermal shift assay
[3] = molecular target: T1, Carbonic anhydrase 7 (Homo sapiens, UniProt P43166); assay: Binding affinity to human recombinant CA7 assessed as dissociation rate constant after 30 secs by surface plasmon resonance assay
[4] = molecular target: T1, Carbonic anhydrase 7; assay: Binding affinity to human recombinant CA7 after 30 secs by surface plasmon resonance assay
[5] = molecular target: T1, Carbonic anhydrase 7; assay: Binding affinity to human recombinant CA7 by fluorescence-based thermal shift assay
[6] = molecular target: T2, Carbonic anhydrase 9 (Homo sapiens, UniProt Q16790); assay: Binding affinity to human recombinant CA9 catalytic domain assessed as association rate constant after 30 secs by surface plasmon resonance assay
Outline: (§1)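 SPR kinetics at 25 °C on amine-coupled isozyme surfaces, with immobilization protein level and acetate coupling pH set per isozyme. Running buffer PBST, pH 7.4, with 2 % DMSO. Ligands run as 2-fold series from 15.6 to 2000 nM at 30 or 90 µL/min, with 30 s association and 180 s dissociation.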

[7] = molecular target: T2, Carbonic anhydrase 9; assay: Binding affinity to human recombinant CA9 catalytic domain after 30 secs by surface plasmon resonance assay
Outline: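 SPR kinetics at 25 °C on amine-coupled isozyme surfaces, with immobilization protein level and acetate coupling pH set per isozyme. Running buffer PBST, pH 7.4, with 2 % DMSO.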

[8] = molecular target: T2, Carbonic anhydrase 9; assay: Binding affinity to human recombinant CA9 catalytic domain by fluorescence-based thermal shift assay
[9] = molecular target: T3, Carbonic anhydrase 12 (Homo sapiens, UniProt O43570); assay: Binding affinity to human recombinant CA12 catalytic domain after 30 secs by surface plasmon resonance assay
[10] = molecular target: T3, Carbonic anhydrase 12; assay: Binding affinity to human recombinant CA12 catalytic domain by fluorescence-based thermal shift assay
[11] = molecular target: T4, Carbonic anhydrase 13 (Homo sapiens, UniProt Q8N1Q1); assay: Binding affinity to human recombinant CA13 by fluorescence-based thermal shift assay
Target sequence in this assay (Q8N1Q1 whole entry): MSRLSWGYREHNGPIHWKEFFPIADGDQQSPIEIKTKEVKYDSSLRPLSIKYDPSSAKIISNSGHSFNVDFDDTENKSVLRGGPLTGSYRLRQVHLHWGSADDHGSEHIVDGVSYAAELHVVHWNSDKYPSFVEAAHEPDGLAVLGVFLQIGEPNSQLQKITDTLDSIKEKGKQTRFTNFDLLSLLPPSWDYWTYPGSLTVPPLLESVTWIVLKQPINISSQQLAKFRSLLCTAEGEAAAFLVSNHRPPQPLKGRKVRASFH

[12] = molecular target: T4, Carbonic anhydrase 13; assay: Slow rate dissociation at human recombinant CA13 after 30 sec by surface plasmon resonance assay; outline: as §1
Target sequence in this assay (Q8N1Q1 whole entry, looked up): as the sequence (Q8N1Q1 whole entry) above

[13] = molecular target: T2, Carbonic anhydrase 9; assay: Binding affinity to human recombinant CA9 catalytic domain assessed as association rate constant at pH 6 by surface plasmon resonance assay
Outline: (§2)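 pH-dependence SPR on CA IX or CA XII catalytic domain surfaces, using a denatured-protein reference. Buffers were 50 mM sodium phosphate, 150 mM NaCl, 0.05 % Tween-20 and 2 % DMSO at pH 6.0, 7.0 or 8.0. Ligands ran as 2-fold series (62.5–2000 or 31.3–1000 nM) with 60 s injection and 90–360 s dissociation. Triplicates used a new surface each time. KD = kd/ka from the kinetic fit.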

[14] = molecular target: T2, Carbonic anhydrase 9; assay: Binding affinity to human recombinant CA9 catalytic domain assessed as dissociation rate constant at pH 6 by surface plasmon resonance assay; outline: as §2
[15] = molecular target: T2, Carbonic anhydrase 9; assay: Binding affinity to human recombinant CA9 catalytic domain assessed as dissociation constant calculated from kinetic parameters at pH 6 by surface plasmon resonance assay; outline: as §2
[16] = molecular target: T3, Carbonic anhydrase 12; assay: Binding affinity to human recombinant CA12 catalytic domain assessed as dissociation constant calculated from saturation signal at pH 6 by surface plasmon resonance assay
[17] = molecular target: T3, Carbonic anhydrase 12; assay: Binding affinity to human recombinant CA12 catalytic domain assessed as dissociation constant calculated from saturation signal at pH 7 by surface plasmon resonance assay
[18] = molecular target: T2, Carbonic anhydrase 9; assay: Binding affinity to human recombinant CA9 catalytic domain assessed as association rate constant at pH 7 by surface plasmon resonance assay; outline: as §2
[19] = molecular target: T2, Carbonic anhydrase 9; assay: Binding affinity to human recombinant CA9 catalytic domain assessed as dissociation rate constant at pH 7 by surface plasmon resonance assay; outline: as §2
[20] = molecular target: T2, Carbonic anhydrase 9; assay: Binding affinity to human recombinant CA9 catalytic domain assessed as dissociation constant calculated from kinetic parameters at pH 7 by surface plasmon resonance assay; outline: as §2
[21] = molecular target: T2, Carbonic anhydrase 9; assay: Binding affinity to human recombinant CA9 catalytic domain assessed as association rate constant at pH 8 by surface plasmon resonance assay; outline: as §2
[22] = molecular target: T2, Carbonic anhydrase 9; assay: Binding affinity to human recombinant CA9 catalytic domain assessed as dissociation rate constant at pH 8 by surface plasmon resonance assay; outline: as §2
[23] = molecular target: T2, Carbonic anhydrase 9; assay: Binding affinity to human recombinant CA9 catalytic domain assessed as dissociation constant calculated from kinetic parameters at pH 8 by surface plasmon resonance assay; outline: as §2
[24] = molecular target: T3, Carbonic anhydrase 12; assay: Binding affinity to human recombinant CA12 catalytic domain assessed as dissociation constant calculated from saturation signal at pH 8 by surface plasmon resonance assay

T3 sequence (O43570 whole entry, the tested form may be a part): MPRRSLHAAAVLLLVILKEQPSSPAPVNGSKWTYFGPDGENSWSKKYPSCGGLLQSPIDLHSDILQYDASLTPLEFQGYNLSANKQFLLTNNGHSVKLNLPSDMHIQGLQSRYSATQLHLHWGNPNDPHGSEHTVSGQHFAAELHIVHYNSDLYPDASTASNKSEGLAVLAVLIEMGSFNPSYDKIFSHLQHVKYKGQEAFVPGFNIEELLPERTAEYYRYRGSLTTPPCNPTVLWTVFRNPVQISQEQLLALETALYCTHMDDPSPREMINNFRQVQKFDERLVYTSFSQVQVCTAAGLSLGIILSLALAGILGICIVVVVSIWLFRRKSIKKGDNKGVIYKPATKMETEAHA
T1 sequence (P43166 whole entry): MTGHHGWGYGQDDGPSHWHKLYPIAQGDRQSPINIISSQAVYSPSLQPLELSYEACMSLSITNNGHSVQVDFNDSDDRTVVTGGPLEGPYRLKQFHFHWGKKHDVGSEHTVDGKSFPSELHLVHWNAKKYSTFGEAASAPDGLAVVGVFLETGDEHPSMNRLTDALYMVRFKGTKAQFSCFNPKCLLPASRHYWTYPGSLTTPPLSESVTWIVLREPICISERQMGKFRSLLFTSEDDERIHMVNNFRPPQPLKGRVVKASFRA
Sequence of Carbonic anhydrase 1 (P00915 whole entry): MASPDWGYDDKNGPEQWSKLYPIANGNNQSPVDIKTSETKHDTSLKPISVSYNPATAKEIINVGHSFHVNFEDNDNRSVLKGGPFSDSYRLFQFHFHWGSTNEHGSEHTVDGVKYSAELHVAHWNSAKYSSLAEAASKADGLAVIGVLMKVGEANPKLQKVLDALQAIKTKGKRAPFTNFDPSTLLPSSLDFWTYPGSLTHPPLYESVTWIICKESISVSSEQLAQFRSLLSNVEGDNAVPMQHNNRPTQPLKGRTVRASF

Kd [1]: 9100 nM
Kd [2]: 450 nM
koff (dissociation rate constant) [3]: 1 ×10⁻² /s
Kd [4]: 510 nM
Kd [5]: 74 nM
K [6]: 2.9 ×10⁵ /M/s
Kd [7]: 27 nM
Kd [8]: 0.17 nM
Kd [9]: 400 nM
Kd [10]: 100 nM
Kd [11]: 33 nM
Activity [12]: Active
K [13]: 5.8 ×10⁴ /M/s
Dissociation rate constant (koff) [14]: 7.9 ×10⁻³ /s
Kd [15]: 140 nM
Kd [16]: 2600 nM
Kd [17]: 840 nM
K [18]: 1.6 ×10⁵ /M/s
Dissociation rate constant (koff) [19]: 7.2 ×10⁻³ /s
Kd [20]: 46 nM
K [21]: 3.3 ×10⁵ /M/s
Dissociation rate constant (koff) [22]: 6.2 ×10⁻³ /s
Kd [23]: 19 nM
Kd [24]: 390 nM
SMILES: CCCSc1c(F)c(F)c(S(N)(=O)=O)c(NC2CCCCCCC2)c1F
